Experimental findings from ChEMBL document CHEMBL1150387, “Development and experimental validation of a docking strategy for the generation of kinase-targeted libraries” (J Med Chem, 2008) are described below.

Assay [1] addresses Receptor-type tyrosine-protein kinase FLT3 (Homo sapiens) (UniProt P36888). In words: Inhibition of FLT3 at 10 uM by HTRF assay relative to control. The procedure, abridged: (§1)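 HTRF kinase assay, one panel of kinases. Inhibitor stock 50 µM in 100% DMSO; tested at 10 µM. ATP and substrate at final levels near Km. Final buffer: 50 mM Hepes/NaOH pH 7.4, 40 µM Na3VO4, 0.005% Tween-20, 1 mM DTT, MnCl2 or MgCl2 at kinase-dependent levels. Started by adding ATP/substrate. Reaction run at room temperature, time varied by kinase. Detection mix in 50 mM Hepes pH 7.4, 0.1% BSA, 150 mM KF, incubated ≥1 h at room temperature. Activity expressed as % of uninhibited control; n=2.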
A general note: TR-FRET usually uses a lanthanide donor and a delayed reading to cut background.

Assay [2] addresses Vascular endothelial growth factor receptor 1 (Homo sapiens) (UniProt P17948). The experiment in a line: Inhibition of FLT1 at 10 uM by HTRF assay relative to control. The procedure, abridged: as §1
The target of assay [3] is T1, Ephrin type-B receptor 4 (Homo sapiens) (UniProt P54760).
T1 sequence (whole entry): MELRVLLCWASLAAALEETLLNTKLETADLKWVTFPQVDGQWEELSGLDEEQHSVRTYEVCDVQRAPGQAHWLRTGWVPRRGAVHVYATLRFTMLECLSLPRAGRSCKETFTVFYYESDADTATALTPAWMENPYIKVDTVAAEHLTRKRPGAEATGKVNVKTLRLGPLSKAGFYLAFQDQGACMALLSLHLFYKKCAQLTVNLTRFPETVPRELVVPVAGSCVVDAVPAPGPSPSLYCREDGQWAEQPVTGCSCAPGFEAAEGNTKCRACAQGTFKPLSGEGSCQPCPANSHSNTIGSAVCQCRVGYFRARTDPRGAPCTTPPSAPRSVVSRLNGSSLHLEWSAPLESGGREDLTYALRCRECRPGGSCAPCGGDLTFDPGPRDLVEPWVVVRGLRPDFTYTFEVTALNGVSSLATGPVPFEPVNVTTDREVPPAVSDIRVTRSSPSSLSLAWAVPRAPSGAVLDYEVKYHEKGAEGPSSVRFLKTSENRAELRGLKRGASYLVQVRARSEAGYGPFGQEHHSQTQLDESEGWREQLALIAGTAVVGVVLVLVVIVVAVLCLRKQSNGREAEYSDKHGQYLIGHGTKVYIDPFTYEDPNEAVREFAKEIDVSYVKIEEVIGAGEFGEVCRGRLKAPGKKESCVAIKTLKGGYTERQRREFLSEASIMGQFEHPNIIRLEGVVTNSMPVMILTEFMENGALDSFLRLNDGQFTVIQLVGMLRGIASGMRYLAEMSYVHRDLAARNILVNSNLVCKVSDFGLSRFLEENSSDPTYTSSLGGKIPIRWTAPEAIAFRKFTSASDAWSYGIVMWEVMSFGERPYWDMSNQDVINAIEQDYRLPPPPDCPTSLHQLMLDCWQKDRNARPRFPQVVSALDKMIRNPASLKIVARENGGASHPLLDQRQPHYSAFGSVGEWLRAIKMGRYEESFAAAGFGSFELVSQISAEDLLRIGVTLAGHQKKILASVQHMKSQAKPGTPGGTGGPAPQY
In words: Inhibition of EphB4 at 10 uM by HTRF assay relative to control. In short, it runs like this: as §1

Assay [4] has as its target Epidermal growth factor receptor (Homo sapiens) (UniProt P00533). In words: Inhibition of EGFR at 10 uM by HTRF assay relative to control. In short, it runs like this: as §1
For assay [5], the target named is Mitogen-activated protein kinase 14 (Homo sapiens) (UniProt Q16539). In words: Inhibition of p38alpha at 10 uM by HTRF assay relative to control. The procedure, abridged:
as §1

The target of assay [6] is Mitogen-activated protein kinase 9 (Homo sapiens) (UniProt P45984). In words: Inhibition of JNK2 at 10 uM by HTRF assay relative to control. The procedure, abridged: as §1
Assay [7] has as its target MAP kinase-activated protein kinase 2 (Homo sapiens) (UniProt P49137). The experiment in a line: Inhibition of MAPKAPK2 at 10 uM by HTRF assay relative to control. In short, it runs like this:
as §1

In assay [8] the target is T2, Calcium/calmodulin-dependent protein kinase type IV (Homo sapiens) (UniProt Q16566).
T2 sequence (whole entry): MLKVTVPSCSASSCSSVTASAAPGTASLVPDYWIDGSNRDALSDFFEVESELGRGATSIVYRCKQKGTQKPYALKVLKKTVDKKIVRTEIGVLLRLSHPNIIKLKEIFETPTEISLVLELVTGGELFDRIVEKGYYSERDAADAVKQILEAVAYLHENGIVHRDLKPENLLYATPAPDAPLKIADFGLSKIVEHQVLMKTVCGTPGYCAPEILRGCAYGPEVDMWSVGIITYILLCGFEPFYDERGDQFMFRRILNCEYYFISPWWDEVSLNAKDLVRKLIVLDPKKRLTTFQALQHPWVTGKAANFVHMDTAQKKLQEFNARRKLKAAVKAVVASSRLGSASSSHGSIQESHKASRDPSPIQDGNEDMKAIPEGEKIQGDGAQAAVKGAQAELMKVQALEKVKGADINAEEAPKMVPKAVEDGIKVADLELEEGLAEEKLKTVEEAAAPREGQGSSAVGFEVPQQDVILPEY
In words: Inhibition of CaMK4 at 10 uM by HTRF assay relative to control. In short, it runs like this:
as §1

Assay [9] deals with Calcium/calmodulin-dependent protein kinase type II subunit alpha (Homo sapiens) (UniProt Q9UQM7). The experiment in a line: Inhibition of CaMK2alpha at 10 uM by HTRF assay relative to control. The procedure, abridged:
as §1

For assay [10], the target named is Protein kinase C gamma type (Homo sapiens) (UniProt P05129). In words: Inhibition of PKCgamma at 10 uM by HTRF assay relative to control. The procedure, abridged:
as §1

The target of assay [11] is Protein kinase C alpha type (Homo sapiens) (UniProt P17252). The experiment in a line: Inhibition of PKCalpha at 10 uM by HTRF assay relative to control. The procedure, abridged: as §1
Assay [12] has as its target Focal adhesion kinase 1 (Homo sapiens) (UniProt Q05397). The experiment in a line: Inhibition of FAK at 10 uM by HTRF assay relative to control. The procedure, abridged: as §1
Assay [13] has as its target Platelet-derived growth factor receptor beta (Homo sapiens) (UniProt P09619). The experiment in a line: Inhibition of PDGFRbeta at 10 uM by HTRF assay relative to control. The procedure, abridged: as §1
Assay [14] deals with Vascular endothelial growth factor receptor 2 (Homo sapiens) (UniProt P35968). The experiment in a line: Inhibition of KDR at 10 uM by HTRF assay relative to control. The procedure, abridged:
as §1

Assay [15] has as its target 3-phosphoinositide-dependent protein kinase 1 (Homo sapiens) (UniProt O15530). In words: Inhibition of PDK1 at 10 uM by HTRF assay relative to control.

MAP kinase-activated protein kinase 2 (Homo sapiens), sequence (P49137 whole entry, looked up): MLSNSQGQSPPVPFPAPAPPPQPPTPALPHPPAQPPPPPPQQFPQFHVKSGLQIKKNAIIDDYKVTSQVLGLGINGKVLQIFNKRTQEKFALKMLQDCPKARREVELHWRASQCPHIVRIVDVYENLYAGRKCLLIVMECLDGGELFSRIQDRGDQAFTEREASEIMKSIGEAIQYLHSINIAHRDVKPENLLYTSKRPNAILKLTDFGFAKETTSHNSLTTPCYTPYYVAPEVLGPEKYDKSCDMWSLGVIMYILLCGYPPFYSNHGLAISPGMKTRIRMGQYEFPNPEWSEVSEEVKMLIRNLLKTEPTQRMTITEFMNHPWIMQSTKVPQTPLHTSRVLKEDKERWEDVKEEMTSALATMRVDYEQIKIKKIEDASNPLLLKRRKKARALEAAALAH
3-phosphoinositide-dependent protein kinase 1 (Homo sapiens), sequence (O15530 whole entry, looked up): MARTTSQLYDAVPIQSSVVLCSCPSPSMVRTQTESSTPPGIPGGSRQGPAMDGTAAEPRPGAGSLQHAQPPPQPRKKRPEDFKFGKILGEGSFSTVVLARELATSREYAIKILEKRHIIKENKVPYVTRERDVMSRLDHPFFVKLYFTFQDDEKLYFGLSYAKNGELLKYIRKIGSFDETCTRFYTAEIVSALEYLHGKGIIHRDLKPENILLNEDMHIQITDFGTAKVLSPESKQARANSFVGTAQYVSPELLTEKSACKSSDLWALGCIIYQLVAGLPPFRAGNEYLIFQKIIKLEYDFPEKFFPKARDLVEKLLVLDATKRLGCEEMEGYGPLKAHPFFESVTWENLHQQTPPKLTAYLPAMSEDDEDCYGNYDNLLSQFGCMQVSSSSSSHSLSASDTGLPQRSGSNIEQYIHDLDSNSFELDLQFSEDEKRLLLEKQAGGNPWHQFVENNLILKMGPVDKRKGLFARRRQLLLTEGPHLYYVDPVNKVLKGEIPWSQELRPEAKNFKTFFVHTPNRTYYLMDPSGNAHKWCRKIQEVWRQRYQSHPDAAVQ
Calcium/calmodulin-dependent protein kinase type II subunit alpha (Homo sapiens), sequence (Q9UQM7 whole entry): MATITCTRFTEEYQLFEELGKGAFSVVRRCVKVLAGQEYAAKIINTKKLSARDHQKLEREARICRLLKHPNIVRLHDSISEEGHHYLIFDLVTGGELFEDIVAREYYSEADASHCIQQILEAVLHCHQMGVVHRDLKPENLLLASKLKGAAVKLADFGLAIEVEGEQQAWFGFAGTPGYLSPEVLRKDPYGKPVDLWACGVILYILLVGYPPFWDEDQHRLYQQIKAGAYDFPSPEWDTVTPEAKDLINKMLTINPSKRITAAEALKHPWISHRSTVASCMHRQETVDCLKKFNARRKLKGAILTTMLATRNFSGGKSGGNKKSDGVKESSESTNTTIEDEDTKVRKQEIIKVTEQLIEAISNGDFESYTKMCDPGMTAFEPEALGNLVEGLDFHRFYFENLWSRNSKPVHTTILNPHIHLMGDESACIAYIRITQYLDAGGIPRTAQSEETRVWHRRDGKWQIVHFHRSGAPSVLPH
Vascular endothelial growth factor receptor 1 (Homo sapiens), sequence (P17948 whole entry): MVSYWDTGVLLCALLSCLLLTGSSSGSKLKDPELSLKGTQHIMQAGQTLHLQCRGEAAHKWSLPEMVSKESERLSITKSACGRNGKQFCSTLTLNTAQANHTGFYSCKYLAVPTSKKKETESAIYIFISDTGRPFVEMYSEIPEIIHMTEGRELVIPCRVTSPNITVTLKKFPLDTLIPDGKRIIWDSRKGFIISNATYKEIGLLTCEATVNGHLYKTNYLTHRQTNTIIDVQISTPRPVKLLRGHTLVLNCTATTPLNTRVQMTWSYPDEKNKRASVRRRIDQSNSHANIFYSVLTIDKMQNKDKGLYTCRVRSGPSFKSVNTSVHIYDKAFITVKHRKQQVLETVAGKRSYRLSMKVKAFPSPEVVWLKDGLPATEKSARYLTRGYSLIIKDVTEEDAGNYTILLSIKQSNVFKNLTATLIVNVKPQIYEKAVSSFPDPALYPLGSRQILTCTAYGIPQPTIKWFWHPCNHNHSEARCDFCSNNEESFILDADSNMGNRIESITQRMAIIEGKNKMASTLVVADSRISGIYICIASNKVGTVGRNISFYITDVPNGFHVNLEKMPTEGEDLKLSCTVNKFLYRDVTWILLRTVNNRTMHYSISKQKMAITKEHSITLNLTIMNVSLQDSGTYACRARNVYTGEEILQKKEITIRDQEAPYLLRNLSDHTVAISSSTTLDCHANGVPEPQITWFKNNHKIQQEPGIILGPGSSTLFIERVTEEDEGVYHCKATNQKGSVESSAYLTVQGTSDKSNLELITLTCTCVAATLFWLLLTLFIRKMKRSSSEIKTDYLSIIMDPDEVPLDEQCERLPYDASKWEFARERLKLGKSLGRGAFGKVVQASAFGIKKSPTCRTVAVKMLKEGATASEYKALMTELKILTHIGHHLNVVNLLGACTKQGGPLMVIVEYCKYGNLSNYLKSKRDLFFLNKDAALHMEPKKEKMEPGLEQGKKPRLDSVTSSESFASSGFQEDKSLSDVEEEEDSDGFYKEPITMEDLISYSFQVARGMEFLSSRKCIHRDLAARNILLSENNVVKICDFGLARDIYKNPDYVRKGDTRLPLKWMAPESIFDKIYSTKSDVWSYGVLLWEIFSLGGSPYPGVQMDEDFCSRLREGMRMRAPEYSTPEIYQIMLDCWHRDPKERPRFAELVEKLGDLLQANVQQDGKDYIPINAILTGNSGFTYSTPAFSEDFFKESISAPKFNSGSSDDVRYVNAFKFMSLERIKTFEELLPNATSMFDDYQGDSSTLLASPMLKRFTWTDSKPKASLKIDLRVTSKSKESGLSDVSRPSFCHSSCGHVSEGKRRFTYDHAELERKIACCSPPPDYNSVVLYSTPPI
Focal adhesion kinase 1 (Homo sapiens), sequence (Q05397 2-1052 limits assumed): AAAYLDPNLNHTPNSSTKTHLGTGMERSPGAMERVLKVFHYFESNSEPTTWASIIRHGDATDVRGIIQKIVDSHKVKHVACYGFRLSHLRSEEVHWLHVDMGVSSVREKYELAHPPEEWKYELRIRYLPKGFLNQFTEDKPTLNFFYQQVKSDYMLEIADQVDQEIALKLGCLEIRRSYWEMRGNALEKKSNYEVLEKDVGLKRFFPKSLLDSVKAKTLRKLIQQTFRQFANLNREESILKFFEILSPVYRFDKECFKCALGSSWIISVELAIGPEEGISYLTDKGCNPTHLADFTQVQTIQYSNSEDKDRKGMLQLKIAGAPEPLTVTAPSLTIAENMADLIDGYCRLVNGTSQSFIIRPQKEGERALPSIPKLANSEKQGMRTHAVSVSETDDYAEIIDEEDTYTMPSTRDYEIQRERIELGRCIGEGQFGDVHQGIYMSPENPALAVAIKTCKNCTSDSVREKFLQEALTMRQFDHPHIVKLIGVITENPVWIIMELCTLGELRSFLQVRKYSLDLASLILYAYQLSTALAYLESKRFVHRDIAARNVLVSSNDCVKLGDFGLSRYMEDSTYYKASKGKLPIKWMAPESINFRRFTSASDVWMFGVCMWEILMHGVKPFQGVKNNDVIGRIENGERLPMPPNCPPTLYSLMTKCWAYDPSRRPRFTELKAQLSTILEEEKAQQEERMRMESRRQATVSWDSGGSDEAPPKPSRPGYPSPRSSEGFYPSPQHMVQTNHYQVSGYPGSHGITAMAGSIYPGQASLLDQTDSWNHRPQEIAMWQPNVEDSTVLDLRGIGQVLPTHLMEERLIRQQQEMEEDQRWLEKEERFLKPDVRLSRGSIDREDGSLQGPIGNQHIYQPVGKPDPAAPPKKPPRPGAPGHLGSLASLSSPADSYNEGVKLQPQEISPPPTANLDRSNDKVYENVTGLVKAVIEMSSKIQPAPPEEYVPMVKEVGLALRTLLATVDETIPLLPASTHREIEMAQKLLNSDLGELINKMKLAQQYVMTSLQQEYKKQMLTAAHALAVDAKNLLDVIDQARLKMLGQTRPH
Platelet-derived growth factor receptor beta (Homo sapiens), sequence (P09619 whole entry): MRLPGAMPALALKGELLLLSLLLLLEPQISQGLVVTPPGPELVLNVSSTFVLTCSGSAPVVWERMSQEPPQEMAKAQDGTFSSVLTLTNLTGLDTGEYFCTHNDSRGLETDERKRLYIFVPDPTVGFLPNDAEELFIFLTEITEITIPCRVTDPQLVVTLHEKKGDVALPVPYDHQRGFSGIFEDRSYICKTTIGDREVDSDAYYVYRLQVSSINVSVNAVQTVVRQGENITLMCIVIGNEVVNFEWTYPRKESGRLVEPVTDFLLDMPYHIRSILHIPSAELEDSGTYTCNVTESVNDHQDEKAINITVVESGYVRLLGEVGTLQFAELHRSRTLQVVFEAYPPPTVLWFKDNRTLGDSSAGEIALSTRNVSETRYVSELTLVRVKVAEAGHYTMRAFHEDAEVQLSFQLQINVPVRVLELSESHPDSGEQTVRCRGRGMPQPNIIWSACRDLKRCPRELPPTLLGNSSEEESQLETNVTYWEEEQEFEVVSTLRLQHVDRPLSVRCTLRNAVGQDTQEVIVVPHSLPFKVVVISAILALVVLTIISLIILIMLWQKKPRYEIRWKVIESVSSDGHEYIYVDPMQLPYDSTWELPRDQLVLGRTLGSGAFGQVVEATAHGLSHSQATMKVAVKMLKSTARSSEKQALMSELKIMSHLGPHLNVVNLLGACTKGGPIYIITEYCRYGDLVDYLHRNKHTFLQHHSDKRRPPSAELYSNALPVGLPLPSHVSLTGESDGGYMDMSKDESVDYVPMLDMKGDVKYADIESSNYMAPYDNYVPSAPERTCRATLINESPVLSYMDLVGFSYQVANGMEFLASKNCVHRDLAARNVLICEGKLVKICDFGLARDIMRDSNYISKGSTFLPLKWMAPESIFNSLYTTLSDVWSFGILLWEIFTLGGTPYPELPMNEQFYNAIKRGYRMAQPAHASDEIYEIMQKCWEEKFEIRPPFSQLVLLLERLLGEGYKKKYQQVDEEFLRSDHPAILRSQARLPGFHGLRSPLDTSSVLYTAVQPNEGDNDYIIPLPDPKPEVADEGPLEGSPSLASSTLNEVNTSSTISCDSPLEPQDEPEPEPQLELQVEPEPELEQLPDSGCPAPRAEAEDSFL

As usually defined, the inhibition is the change of the read-out against control, counted positive when it falls. Consider `O=C(NCc1cccnc1)c1cccc(-c2ccc(Nc3ccc4ncsc4c3)nn2)c1`, for which the inhibition stood at 98% in assay [1]; 43% in [2]; 0% in assay [3]; 27% in [4]; 0% in [5]; 51% in assay [6]. In addition, the inhibition turned out to be 6% in assay [7]; 0% in assay [8]; 0% in assay [9]; 28% in [10]; 0% in assay [11]; 67% in assay [12]. Moreover, the inhibition was found to be 85% in [13], 62% in [14] and 4% in assay [15].

With `CC(=O)N1CCN(C(=O)c2cccc(Nc3cc(N(C)c4cccc(C)c4)ncn3)c2)CC1`, the inhibition came out at 29% in [1]; 5% in assay [2]; 0% in assay [3]; 99% in [4]; 4% in assay [5]; 7% in assay [6]. The inhibition in [7] is 0%; in [8], 0%; in assay [9], 0%; in assay [10], 5%; in assay [11] it was 6%; in assay [12], 17%. Also, the inhibition worked out at 42% in assay [13], 41% in [14] and 0% in assay [15].

For `O=C(c1nc(SCc2ccc(Cl)cc2)n2ccccc12)N1CCN(c2cc(Nc3cccc(Br)c3)ncn2)CC1`, the inhibition turned out to be 0% in assay [1]; 0% in [2]; 0% in assay [3]; 0% in [4]; 6% in assay [5]; 3% in assay [6]. Also, the inhibition in assay [7] came out at 2%; in assay [8] it was 0%; in assay [9], 0%; in [10], 4%; in [11] it was 0%; in [12], 1%. Also, the inhibition in [13] was found to be 10%; in assay [14], 0%; in assay [15] it was 0%.

Turning to `Cc1cccc(Nc2nccc3c2CN(C(=O)c2cc(C)n(C)c2C)CC3)c1`, the inhibition in [1] was found to be 0%; in assay [2], 0%; in assay [3], 0%; in [4], 82%; in [5], 0%; in [6], 3%. Besides, the inhibition in assay [7] turned out to be 0%; in assay [8] it was 0%; in assay [9], 0%; in assay [10] it was 4%; in [11], 1%; in [12] it was 1%. Also, the inhibition came to 5% in [13], 0% in assay [14] and 0% in assay [15].

As to `Cc1cccc(N(C)c2cc(N3CCN(CC(=O)Nc4nc(-c5ccccc5)cs4)CC3)ncn2)c1`, the inhibition stood at 0% in assay [1]; 14% in assay [2]; 0% in assay [3]; 0% in assay [4]; 0% in [5]; 0% in assay [6]. Besides, the inhibition in [7] was 3%; in assay [8], 0%; in assay [9], 0%; in assay [10] it was 0%; in assay [11], 3%; in [12], 5%. In addition, the inhibition worked out at 7% in [13], 9% in assay [14] and 5% in [15].

In the case of `COC[C@@H]1CCCN1C(=O)[C@@H]1CCCN1c1nccc(Nc2ccccc2)n1`, the inhibition in [1] amounted to 0%; in [2] it was 1%; in assay [3] it was 0%; in assay [4] it was 0%; in assay [5] it was 0%; in assay [6], 4%. The inhibition in assay [7] was 1%; in assay [8] it was 0%; in assay [9], 0%; in assay [10], 0%; in assay [11], 0%; in assay [12], 0%. The figures for the inhibition in assay [13], in assay [14] and in assay [15] were 8%, 4% and 1%, respectively.

`COc1ccc(-c2noc(CN3CCN(c4cc(Nc5cccc(O)c5)ncn4)CC3)n2)cc1`: the inhibition in [1] was 0%; in [2], 0%; in assay [3] it was 0%; in [4], 17%; in [5] it was 1%; in assay [6], 2%. Also, the inhibition in [7] came out at 0%; in [8], 0%; in [9], 0%; in assay [10], 5%; in [11], 0%; in assay [12], 3%. The figures for the inhibition in assay [13], in assay [14] and in assay [15] were 6%, 0% and 4%, respectively.

`Cc1cccc(Oc2ccnc(N3CCN(CC(=O)Nc4cccc5c4CCCC5)CC3)n2)c1`: the inhibition in assay [1] was 0%; in [2], 0%; in assay [3] it was 0%; in [4], 0%; in [5] it was 16%; in assay [6] it was 2%. For the same compound, the inhibition in assay [7] was found to be 0%; in [8], 0%; in assay [9], 0%; in [10], 5%; in assay [11], 3%; in assay [12] it was 0%. Besides, the results for the inhibition in assay [13], in assay [14] and in [15] were 6%, 0% and 0%, respectively.

In the case of `CN(CCc1ccccn1)C(=O)[C@@H]1CCCN1c1nccc(Nc2ccccc2)n1`, the inhibition in assay [1] came out at 0%; in [2], 0%; in assay [3] it was 0%; in assay [4] it was 0%; in assay [5], 0%; in assay [6], 2%. Also, the inhibition amounted to 0% in assay [7]; 0% in [8]; 1% in [9]; 6% in [10]; 1% in [11]; 2% in assay [12]. The inhibition was 5% in [13], 2% in [14] and 0% in assay [15].

`O=C(NCCc1ccc(O)cc1)c1cccc(Nc2nccc(Nc3ccc4ncsc4c3)n2)c1`: the inhibition in [1] came out at 98%; in assay [2], 42%; in [3] it was 0%; in [4] it was 0%; in [5], 9%; in assay [6], 39%. Besides, the inhibition turned out to be 2% in assay [7]; 0% in assay [8]; 0% in [9]; 16% in assay [10]; 0% in [11]; 78% in [12]. Besides, the inhibition in assay [13] worked out at 89%; in assay [14] it was 43%; in assay [15] it was 0%.
